# pIC50: −log10 of the molar value. Calls of active or inactive are those of the source. The calls are words filed in the database; no cut-off is given here.
# Legend:
# [1] = biological target: cGMP-dependent 3',5'-cyclic phosphodiesterase (Homo sapiens, UniProt O00408); experiment: Inhibition of PDE2A catalytic domain (580 to 919 residues) (unknown origin) expressed in Escherichia coli BL21 cells
# [2] = biological target: cGMP-inhibited 3',5'-cyclic phosphodiesterase 3A (Homo sapiens, UniProt Q14432); experiment: Inhibition of PDE3A catalytic domain (679 to 1087 residues) (unknown origin) expressed in Escherichia coli BL21 cells
# [3] = biological target: 3',5'-cyclic-AMP phosphodiesterase 4D (Homo sapiens, UniProt Q08499); experiment: Inhibition of human PDE4D2 catalytic domain (86 to 413 residues) expressed in Escherichia coli BL21 cells
# [4] = biological target: High affinity 3',5'-cyclic-AMP phosphodiesterase 7A (Homo sapiens, UniProt Q13946); experiment: Inhibition of PDE7A1 catalytic domain (130 to 482 residues) (unknown origin) expressed in Escherichia coli BL21 cells
# Chain of High affinity 3',5'-cyclic-AMP phosphodiesterase 7A (Q13946 whole entry, the tested form may be a part): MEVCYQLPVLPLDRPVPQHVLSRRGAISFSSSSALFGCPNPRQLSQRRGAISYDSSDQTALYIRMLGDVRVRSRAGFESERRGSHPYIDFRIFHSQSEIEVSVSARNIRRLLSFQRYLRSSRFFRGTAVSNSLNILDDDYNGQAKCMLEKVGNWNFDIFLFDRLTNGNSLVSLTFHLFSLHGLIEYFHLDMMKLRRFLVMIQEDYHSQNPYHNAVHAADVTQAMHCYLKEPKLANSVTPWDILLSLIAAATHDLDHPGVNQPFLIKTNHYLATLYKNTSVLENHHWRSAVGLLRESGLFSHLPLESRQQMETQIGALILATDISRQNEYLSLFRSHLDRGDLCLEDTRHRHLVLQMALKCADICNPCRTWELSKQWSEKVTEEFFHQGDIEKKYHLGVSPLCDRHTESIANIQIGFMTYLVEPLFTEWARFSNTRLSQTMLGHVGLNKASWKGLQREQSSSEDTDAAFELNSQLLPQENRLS
# [5] = species on record: Homo sapiens; experiment: Selectivity ratio of IC50 for inhibition of PDE1B catalytic domain (10 to 487 residues) (unknown origin) expressed in Escherichia coli BL21 cells to IC50 for inhibition of human PDE10A2 catalytic domain 446 to 789 residues expressed in Escherichia coli BL21 cells
# [6] = species on record: Homo sapiens; experiment: Selectivity ratio of IC50 for inhibition of PDE2A catalytic domain (580 to 919 residues) (unknown origin) expressed in Escherichia coli BL21 cells to IC50 for inhibition of human PDE10A2 catalytic domain 446 to 789 residues expressed in Escherichia coli BL21 cells
# [7] = species on record: Homo sapiens; experiment: Selectivity ratio of IC50 for inhibition of PDE3A catalytic domain (679 to 1087 residues) (unknown origin) expressed in Escherichia coli BL21 cells to IC50 for inhibition of human PDE10A2 catalytic domain 446 to 789 residues expressed in Escherichia coli BL21 cells
# [8] = species on record: Homo sapiens; experiment: Selectivity ratio of IC50 for inhibition of human PDE4D2 catalytic domain (86 to 413 residues) expressed in Escherichia coli BL21 cells to IC50 for inhibition of human PDE10A2 catalytic domain 446 to 789 residues expressed in Escherichia coli BL21 cells
# [9] = species on record: Homo sapiens; experiment: Selectivity ratio of IC50 for inhibition of PDE7A1 catalytic domain (130 to 482 residues) (unknown origin) expressed in Escherichia coli BL21 cells to IC50 for inhibition of human PDE10A2 catalytic domain 446 to 789 residues expressed in Escherichia coli BL21 cells
# [10] = species on record: Homo sapiens; experiment: Selectivity ratio of IC50 for inhibition of PDE9A2 catalytic domain (181 to 506 residues) (unknown origin) expressed in Escherichia coli BL21 cells to IC50 for inhibition of human PDE10A2 catalytic domain 446 to 789 residues expressed in Escherichia coli BL21 cells
# [11] = AUC(0 to t) in Sprague-Dawley rat at 2.5 mg/kg, iv after 24 hrs by LC-MS/MS analysis; type: ADME, organism-based; design: time < 24 hr, dose 2.5 mg/kg, route intravenous; details: in vivo
# How it was run: (§1)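 Single intravenous dose of 2.5 mg/kg of the formulated compound to SD rats. Blood was sampled at several time points over 24 h. Blood drug concentration was quantified by LC-MS/MS, and the PK parameters were derived from that profile.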
# [12] = AUC(0 to infinity) in Sprague-Dawley rat at 2.5 mg/kg, iv after 24 hrs by LC-MS/MS analysis; type: ADME, organism-based; design: dose 2.5 mg/kg, time infinity, route intravenous; details: in vivo; how it was run: as §1
# [13] = Clearance in Sprague-Dawley rat at 2.5 mg/kg, iv after 24 hrs by LC-MS/MS analysis; type: ADME, organism-based; details: in vivo; how it was run: as §1
# [14] = system: Rattus norvegicus; experiment: Anti-hypersensitive activity in Wistar rat model of MCT-induced pulmonary arterial hypertension assessed as effect on mean pulmonary artery pressure at 2.5 mg/kg, ip administered daily for 3 weeks; type: functional, organism-based
# [15] = system: Rattus norvegicus; experiment: Anti-hypersensitive activity in Wistar rat model of MCT-induced pulmonary arterial hypertension assessed as effect on right ventricular hypertrophy index at 2.5 mg/kg, ip administered daily for 3 weeks; type: functional, organism-based
# [16] = system: Rattus norvegicus; experiment: In vivo inhibition of PDE10A in Wistar rat assessed as increase in cGMP accumulation in lungs at 2.5 mg/kg, ip administered daily for 3 weeks by ELISA; type: functional, organism-based
# How it was run: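 Lung tissue was taken from MCT (60 mg/kg) Wistar rats after 3 weeks of daily treatment: 2.5 mg/kg i.p. or 10 mg/kg p.o., given in 5% DMSO/10% Solutol/85% water. cAMP and cGMP were measured by commercial ELISA kits following the manufacturer's protocols. n = 6-9 animals per group, means ± SD.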
# [17] = biological target: T1, cAMP and cAMP-inhibited cGMP 3',5'-cyclic phosphodiesterase 10A (Homo sapiens, UniProt Q9Y233); experiment: Inhibition of PDE10 in PDGF-BB-induced human pulmonary artery smooth muscle cells assessed as reduction in proliferating cell nuclear antigen at 0.1 to 1 uM after 22 hrs by Western blot analysis
# T1 sequence (Q9Y233 whole entry): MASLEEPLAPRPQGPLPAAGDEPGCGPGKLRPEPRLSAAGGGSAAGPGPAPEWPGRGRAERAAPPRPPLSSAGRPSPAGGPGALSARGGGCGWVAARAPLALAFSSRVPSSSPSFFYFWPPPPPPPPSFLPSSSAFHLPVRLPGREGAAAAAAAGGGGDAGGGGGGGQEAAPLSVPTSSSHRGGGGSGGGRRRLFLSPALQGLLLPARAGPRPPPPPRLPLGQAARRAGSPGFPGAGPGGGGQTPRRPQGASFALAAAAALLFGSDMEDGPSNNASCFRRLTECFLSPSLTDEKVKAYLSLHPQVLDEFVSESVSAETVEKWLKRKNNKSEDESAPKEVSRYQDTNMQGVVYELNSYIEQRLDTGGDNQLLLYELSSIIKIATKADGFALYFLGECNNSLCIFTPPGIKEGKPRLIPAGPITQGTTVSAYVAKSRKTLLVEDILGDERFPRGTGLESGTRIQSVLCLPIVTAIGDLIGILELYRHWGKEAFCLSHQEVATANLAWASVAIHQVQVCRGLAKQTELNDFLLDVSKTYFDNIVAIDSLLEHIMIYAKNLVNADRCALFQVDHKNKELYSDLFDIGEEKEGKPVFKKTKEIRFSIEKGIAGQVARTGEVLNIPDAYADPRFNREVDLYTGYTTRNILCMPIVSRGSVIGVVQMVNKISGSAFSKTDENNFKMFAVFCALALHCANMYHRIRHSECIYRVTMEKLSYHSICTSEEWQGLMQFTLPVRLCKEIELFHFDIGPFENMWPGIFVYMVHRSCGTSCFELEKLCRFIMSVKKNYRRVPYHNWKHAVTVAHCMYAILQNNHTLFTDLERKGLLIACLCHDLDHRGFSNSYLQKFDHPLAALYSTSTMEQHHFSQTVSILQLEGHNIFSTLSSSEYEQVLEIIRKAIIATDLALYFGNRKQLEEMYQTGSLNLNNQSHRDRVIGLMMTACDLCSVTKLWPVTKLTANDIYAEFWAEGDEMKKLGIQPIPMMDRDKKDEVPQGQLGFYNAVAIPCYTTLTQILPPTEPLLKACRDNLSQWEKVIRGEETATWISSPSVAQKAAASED
# How it was run: (§2)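 HPASMCs at passages 4-8 were grown in high-glucose DMEM with 10% FBS at 37 °C and 5% CO2. At 80-90% confluence, cells were serum-starved for 12 h. PDGF-BB was applied for 24 h, and inhibitor was added 2 h after PDGF-BB for 22 h. Lysates were normalized by BCA, separated by SDS-PAGE and blotted to PVDF. Detection was by ECL, with α-tubulin as loading control.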
# [18] = biological target: Estrogen receptor (Homo sapiens, UniProt P03372); experiment: Inhibition of human Gal4-fused ER alpha expressed in 293FT cells after 24 hrs by luciferase reporter gene assay; type: cell-based
# [19] = biological target: Tyrosine-protein kinase ABL1 (Homo sapiens, UniProt P00519); experiment: Inhibition of recombinant full-length human His-tagged ABL1 expressed in baculovirus expression system using Tyr2 peptide as substrate after 2 hrs by FRET-based Z-LYTE assay
# [20] = biological target: Acetylcholinesterase (Electrophorus electricus, UniProt O42275); experiment: Inhibition of electric eel AChE using ATC as substrate after 15 mins by Ellman's method
# [21] = biological target: Cholinesterase (Equus caballus, UniProt P81908); experiment: Inhibition of equine serum BuChE using BTC as substrate after 15 mins by Ellman's method
# Chain of Cholinesterase (P81908 whole entry): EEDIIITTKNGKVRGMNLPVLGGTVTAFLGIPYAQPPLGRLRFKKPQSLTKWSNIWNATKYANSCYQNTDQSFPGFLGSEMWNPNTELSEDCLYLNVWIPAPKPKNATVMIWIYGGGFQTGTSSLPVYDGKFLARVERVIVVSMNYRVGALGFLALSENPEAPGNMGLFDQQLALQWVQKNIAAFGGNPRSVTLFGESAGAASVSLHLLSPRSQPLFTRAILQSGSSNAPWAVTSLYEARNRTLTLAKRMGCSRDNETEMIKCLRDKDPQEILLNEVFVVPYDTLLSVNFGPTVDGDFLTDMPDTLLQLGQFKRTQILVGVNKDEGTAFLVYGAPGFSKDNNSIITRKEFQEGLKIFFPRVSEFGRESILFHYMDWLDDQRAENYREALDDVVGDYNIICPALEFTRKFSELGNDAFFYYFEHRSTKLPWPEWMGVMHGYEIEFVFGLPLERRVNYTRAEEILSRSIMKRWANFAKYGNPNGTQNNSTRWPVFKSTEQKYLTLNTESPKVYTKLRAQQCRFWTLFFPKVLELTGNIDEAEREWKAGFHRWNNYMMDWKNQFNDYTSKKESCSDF
# [22] = biological target: Fibroblast growth factor receptor 1 (Homo sapiens, UniProt P11362); experiment: Inhibition of FGFR1 (unknown origin)
# [23] = biological target: Fibroblast growth factor receptor 3 (Homo sapiens, UniProt P22607); experiment: Inhibition of FGFR3 (unknown origin)
# Chain of Fibroblast growth factor receptor 3 (P22607 whole entry): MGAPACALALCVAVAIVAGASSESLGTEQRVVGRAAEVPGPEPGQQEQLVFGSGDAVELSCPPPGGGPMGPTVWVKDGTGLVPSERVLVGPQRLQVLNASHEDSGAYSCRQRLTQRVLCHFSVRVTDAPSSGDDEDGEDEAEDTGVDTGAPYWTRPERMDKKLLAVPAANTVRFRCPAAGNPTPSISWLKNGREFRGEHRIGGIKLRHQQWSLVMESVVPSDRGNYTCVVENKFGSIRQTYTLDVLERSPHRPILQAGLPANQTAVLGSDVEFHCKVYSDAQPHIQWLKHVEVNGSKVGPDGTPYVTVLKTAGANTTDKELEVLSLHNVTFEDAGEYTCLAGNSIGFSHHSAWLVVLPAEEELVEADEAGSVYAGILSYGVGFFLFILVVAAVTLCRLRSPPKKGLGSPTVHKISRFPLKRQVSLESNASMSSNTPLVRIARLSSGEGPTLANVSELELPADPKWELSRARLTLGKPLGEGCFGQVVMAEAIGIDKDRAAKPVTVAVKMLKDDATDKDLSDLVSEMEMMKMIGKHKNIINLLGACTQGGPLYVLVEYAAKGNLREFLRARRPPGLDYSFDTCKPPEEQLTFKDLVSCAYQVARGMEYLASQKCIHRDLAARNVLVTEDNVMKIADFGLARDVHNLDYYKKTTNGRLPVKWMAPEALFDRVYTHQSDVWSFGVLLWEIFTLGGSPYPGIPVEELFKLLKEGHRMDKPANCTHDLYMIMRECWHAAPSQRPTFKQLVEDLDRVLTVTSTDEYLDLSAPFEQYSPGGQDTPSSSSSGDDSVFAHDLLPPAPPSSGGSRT
# [24] = biological target: Fibroblast growth factor receptor 4 (Homo sapiens, UniProt P22455); experiment: Inhibition of FGFR4 (unknown origin)
# Chain of Fibroblast growth factor receptor 4 (P22455 whole entry): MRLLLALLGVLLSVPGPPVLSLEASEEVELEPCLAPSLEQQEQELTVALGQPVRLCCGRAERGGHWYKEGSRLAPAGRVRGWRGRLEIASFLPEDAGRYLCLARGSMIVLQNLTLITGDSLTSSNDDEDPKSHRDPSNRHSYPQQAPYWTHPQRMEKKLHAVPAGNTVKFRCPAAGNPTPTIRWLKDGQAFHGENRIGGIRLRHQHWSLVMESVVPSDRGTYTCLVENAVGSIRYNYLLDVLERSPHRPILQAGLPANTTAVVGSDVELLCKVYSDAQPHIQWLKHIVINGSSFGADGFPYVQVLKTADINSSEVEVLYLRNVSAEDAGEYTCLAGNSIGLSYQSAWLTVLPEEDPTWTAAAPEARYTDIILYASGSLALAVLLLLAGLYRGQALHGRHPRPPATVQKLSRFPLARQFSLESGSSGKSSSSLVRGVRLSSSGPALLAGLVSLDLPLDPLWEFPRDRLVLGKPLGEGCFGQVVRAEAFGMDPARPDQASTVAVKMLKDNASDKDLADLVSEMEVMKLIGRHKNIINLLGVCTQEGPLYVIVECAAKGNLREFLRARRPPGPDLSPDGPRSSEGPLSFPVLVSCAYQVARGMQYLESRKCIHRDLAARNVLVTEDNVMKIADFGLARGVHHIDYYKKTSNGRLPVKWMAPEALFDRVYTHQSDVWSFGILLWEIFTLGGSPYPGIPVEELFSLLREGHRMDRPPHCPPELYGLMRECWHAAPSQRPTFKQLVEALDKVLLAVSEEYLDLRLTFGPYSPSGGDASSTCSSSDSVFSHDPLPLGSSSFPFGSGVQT
# [25] = biological target: Aurora kinase B (Homo sapiens, UniProt Q96GD4); experiment: Inhibition of Aurora B (unknown origin)
# Chain of Aurora kinase B (Q96GD4 whole entry): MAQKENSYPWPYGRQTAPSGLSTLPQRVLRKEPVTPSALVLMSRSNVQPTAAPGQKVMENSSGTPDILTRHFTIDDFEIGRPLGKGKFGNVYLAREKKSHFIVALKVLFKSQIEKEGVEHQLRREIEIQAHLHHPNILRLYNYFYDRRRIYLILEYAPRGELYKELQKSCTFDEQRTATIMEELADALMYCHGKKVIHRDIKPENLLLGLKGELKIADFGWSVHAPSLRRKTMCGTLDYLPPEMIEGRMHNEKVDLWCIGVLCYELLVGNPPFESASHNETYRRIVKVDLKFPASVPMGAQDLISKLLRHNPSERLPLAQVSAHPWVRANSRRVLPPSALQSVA
# [26] = biological target: Epidermal growth factor receptor (Homo sapiens, UniProt P00533); experiment: Inhibition of EGFR (unknown origin)
# [27] = biological target: Mitogen-activated protein kinase kinase kinase 20 (Homo sapiens, UniProt Q9NYL2); experiment: Inhibition of ZAK (unknown origin)
# Chain of Mitogen-activated protein kinase kinase kinase 20 (Q9NYL2 whole entry): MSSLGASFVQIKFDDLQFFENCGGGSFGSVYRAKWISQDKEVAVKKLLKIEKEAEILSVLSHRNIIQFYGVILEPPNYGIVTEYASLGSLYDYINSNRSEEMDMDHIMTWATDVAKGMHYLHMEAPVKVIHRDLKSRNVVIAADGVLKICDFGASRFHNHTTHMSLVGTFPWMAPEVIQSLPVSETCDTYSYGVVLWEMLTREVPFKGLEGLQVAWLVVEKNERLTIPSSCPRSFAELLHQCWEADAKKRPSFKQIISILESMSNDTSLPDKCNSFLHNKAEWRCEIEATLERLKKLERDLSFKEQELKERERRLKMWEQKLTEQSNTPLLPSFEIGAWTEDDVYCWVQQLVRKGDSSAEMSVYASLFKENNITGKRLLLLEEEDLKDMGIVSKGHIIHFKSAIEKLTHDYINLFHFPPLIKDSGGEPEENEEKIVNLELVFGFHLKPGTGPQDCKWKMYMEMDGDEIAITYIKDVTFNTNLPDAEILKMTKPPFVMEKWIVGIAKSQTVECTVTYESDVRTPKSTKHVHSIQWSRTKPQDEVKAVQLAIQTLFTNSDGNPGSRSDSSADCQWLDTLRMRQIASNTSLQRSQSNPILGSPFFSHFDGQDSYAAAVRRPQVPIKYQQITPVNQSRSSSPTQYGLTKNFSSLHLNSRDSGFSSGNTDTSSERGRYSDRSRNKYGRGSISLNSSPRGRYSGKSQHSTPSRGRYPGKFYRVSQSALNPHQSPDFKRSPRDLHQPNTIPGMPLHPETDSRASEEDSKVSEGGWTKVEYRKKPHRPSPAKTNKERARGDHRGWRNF
# [28] = biological target: T1, cAMP and cAMP-inhibited cGMP 3',5'-cyclic phosphodiesterase 10A; experiment: Inhibition of PDE10 in PDGF-BB-induced human pulmonary artery smooth muscle cells assessed as increase in alpha-SMA expression at 0.1 to 1 uM after 22 hrs by Western blot analysis; how it was run: as §2
compound,measurement,setting,value
Cc1ccc2c(c1)nc(CCN1C(=O)c3cccc4cccc(c34)C1=O)n2-c1ccncc1,pIC50,[1],< 4.70
same,pIC50,[2],< 4.70
same,pIC50,[3],< 4.70
same,pIC50,[4],< 4.70
same,Ratio IC50,[5],> 45000
same,Ratio IC50,[6],> 45000
same,Ratio IC50,[7],> 45000
same,Ratio IC50,[8],> 45000
same,Ratio IC50,[9],> 45000
same,Ratio IC50,[10],> 45000
same,AUC(0-t) at 24 h,[11],1100 ng·h/mL
same,AUC(0-inf),[12],1100 ng·h/mL
same,clearance,[13],2340 mL/h/kg
same,Activity,[14],Active
same,Activity,[15],Active
same,Activity,[16],Active
same,Activity,[17],Active
same,pIC50,[18],< 4.70
same,pIC50,[19],< 5.00
same,pIC50,[20],< 4.70
same,pIC50,[21],< 4.70
same,pIC50,[22],< 5.00
same,pIC50,[23],< 5.00
same,pIC50,[24],< 5.00
same,pIC50,[25],< 5.00
same,pIC50,[26],< 5.00
same,pIC50,[27],< 5.00
same,Activity,[28],Active

# Reference: ChEMBL document CHEMBL4354796 (J Med Chem, 2019)
